# Bioassay records: PubChem, several laboratories
# tolC growth inh – growth inhibitors of E. coli tolC mutant, primary screen, strain BW25113 ΔtolC::kan, 384-well | OD615 | growth inhibition, % at 10 µM (by protocol) | hit rate 2.2% among 65,000 | AID 573, 2007;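 active = growth inhibition at or above a cutoff equal to the mean over every tested compound plus 3 SD, cut at about 60% in these data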;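 also: growth measured after 20 h incubation at 37 °C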
#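 System: E. coli ΔtolC::kan strain BW25113; Buffer or medium: LB broth supplemented with 50 µg/mL kanamycin; Compound: 10 µM final, single dose; Incubation: bacterial growth with compound for 20 h at 37 °C; Signal: A615 absorbance measurement; Evaluation: growth inhibition in percent.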
# Mac1 fbg enh – enhancers of CD11b/CD18 adhesion to fibrinogen, primary screen, K562 cells, luminescence; ATPlite luminescence; activation, % at 10 µM; hit rate 0.07% among 93,000;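 active = 10 µM primary screen giving 50% or more activity, confirmed by 40% or more on retest at that dose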
# Target sequence (P05107 whole entry, looked up, other chains not shown): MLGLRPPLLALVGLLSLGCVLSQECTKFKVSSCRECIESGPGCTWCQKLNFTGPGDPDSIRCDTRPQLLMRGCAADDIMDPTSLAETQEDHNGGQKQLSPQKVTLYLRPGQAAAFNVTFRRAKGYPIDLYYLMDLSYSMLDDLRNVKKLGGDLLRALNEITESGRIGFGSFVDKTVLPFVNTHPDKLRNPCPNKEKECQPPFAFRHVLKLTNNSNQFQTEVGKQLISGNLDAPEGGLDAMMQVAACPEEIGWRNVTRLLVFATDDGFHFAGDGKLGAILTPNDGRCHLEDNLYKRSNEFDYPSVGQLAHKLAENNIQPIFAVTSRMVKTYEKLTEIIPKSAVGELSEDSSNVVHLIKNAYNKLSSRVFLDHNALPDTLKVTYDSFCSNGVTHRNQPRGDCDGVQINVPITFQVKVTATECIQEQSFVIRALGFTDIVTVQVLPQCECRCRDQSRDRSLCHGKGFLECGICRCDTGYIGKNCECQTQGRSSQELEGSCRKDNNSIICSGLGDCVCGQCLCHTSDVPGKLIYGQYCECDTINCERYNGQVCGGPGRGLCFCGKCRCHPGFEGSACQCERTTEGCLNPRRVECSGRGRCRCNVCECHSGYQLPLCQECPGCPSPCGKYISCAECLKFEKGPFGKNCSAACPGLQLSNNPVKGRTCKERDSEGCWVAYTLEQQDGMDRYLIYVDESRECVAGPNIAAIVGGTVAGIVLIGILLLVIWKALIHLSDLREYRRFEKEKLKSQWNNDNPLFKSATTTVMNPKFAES
# E coli WT exp – growth inhibitors of wild-type E. coli, primary screen, strain BW25113, expanded library, OD600 | hit rate 0.15% among 98,000 | OD600 absorbance | growth inhibition, % at 100 µM | AID 710, 2007;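 active = growth inhibition above about 50% at one test dose, limit read from the data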;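 also: growth measured after 20 h incubation at 37 °C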
# Mac1 fbg inh – inhibitors of CD11b/CD18 adhesion to fibrinogen, primary screen, K562 cells, luminescence | inhibition, % at 10 µM | Integrin beta-2 (Homo sapiens) + Integrin alpha-M (Homo sapiens), P05107+P11215 | ATPlite luminescence; Mn2+ added to activate the integrin | AID 1497, 2009 | hit rate 0.54% among 93,000;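 active = primary inhibition of 50% or more at 10 µM, then 40% or more on retest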
# An asterisk follows results filed as active; / = not tested or not shown. The sample as a whole holds a higher share of hits than the screen did.
SMILES,tolC growth inh,Mac1 fbg enh,E coli WT exp,Mac1 fbg inh
O=C(Oc1cc2oc(=O)c3c(c2cc1Cl)CCCC3)c1cccs1,/,-1,/,53*
CCc1ccc(NS(=O)(=O)c2ccc3[nH]cc(C(=O)NCC4CCCO4)c(=O)c3c2)cc1 (stereo unspecified),57,/,2,/
O=S(=O)(Nc1cccc2ncccc12)c1cccs1,99*,3,-2,-34
COc1ccc(CNC(=O)CSc2ccc(Br)cc2)cc1OC,/,3,/,28
CCOc1cc(S(=O)(=O)n2cc(-c3ccc(F)cc3)c(N)n2)cc(OCC)c1OCC,63*,7,-7,-3
O=C(Nc1cccc(Br)c1)c1cc2ccccc2o1,100*,-6,4,-2
COc1ccc(Cl)cc1NC(=O)CSc1nnc(Cn2c(=O)sc3ccccc32)n1C,-4,/,-6,/
CCCn1c(N2CCC(Cc3ccccc3)CC2)nc2c1c(=O)[nH]c(=O)n2C,53,-1,-2,1
O=c1n(Cc2ccc(Cl)cc2)c2sc3c(c2c2ncnn12)CCCC3,75*,-2,-3,76
COc1ccc(C(=O)NC2c3ccccc3-c3ccccc32)cc1,/,29,/,0
CC(Oc1ccc(Cl)cc1Cl)C(=O)Nc1ccncc1 (stereo unspecified),12,-4,14,57*
O=C(NCC(c1cccnc1)N1CCN(c2ccccc2F)CC1)c1cccc(Cl)c1 (stereo unspecified),8,-3,-6,23
Cc1c(N/N=C(\C#N)C(=O)c2ccccc2)c(=O)n(-c2ccccc2)n1C,/,1,/,14
O=C(c1ccc(COc2ccc(Cl)cc2)o1)N1CCN(Cc2ccc3c(c2)OCO3)CC1,96*,-2,-19,70
COCCn1c(C)cc(C2=NNC(=Nc3ccc(OC)cc3)SC2)c1C,/,81*,-1,23
N#C/C(=C/c1ccc(N2CCCC2)c([N+](=O)[O-])c1)c1nc2ccccc2[nH]1,/,/,-15,/
COc1ccc(-c2nc(CS(=O)(=O)CC(=O)NCCc3cc(OC)ccc3OC)c(C)o2)cc1,10,/,-8,/
COc1ccc(NC(=O)c2ccc(Cl)c(S(=O)(=O)N3CCc4ccccc4C3)c2)cn1,62*,-8,-10,100
O=C1Nc2ccccc2C12OCC(COc1ccc(Cl)cc1)O2 (stereo unspecified),93*,10,12,12
CCOc1ccc(S(=O)(=O)N2CCN(C(=O)c3sccc3C)CC2)cc1,/,2,32,-12
CCCOc1ccc(C2C(C(=O)c3ccc(C)o3)=C(O)C(=O)N2Cc2cccnc2)cc1 (stereo unspecified),67*,-1,/,10
CCc1ccc(CCC(=O)Nc2sc3c(c2C#N)CCCC3)o1,32,/,-5,/
N#CC(c1ccc(F)cc1)c1ccc(C(=O)c2ccc(F)cc2)cc1 (stereo unspecified),/,-5,-11,87*
Cc1noc(C)c1S(=O)(=O)Nc1ccc(C(=O)N2CCN(c3cccc(Cl)c3)CC2)cc1,/,-6,0,2
CCCc1[nH]nc2c1C(c1ccc(OC)c(CSC3=NCCS3)c1)C(C#N)=C(N)O2 (stereo unspecified),87*,-6,5,28
SMILES,tolC growth inh,Mac1 fbg enh,E coli WT exp,Mac1 fbg inh
NC(=O)[C@H](Cc1cc2ccccc2s1)NC(=O)[C@@H]1CC2(CC(c3cccc(NC(=O)[C@@H]4CCC(=O)N4)c3)=NO2)CN1C(=O)/C=C/c1c(F)cccc1Cl (stereo partly specified),/,148*,-10,1
CCCCCCn1nc(C(=O)Nc2nc3c(s2)CCCC3)c2ccccc2c1=O,/,1,/,0
Cc1ccc2c(c1)[nH]c1c(N3CCN(Cc4ccccc4)CC3)ncnc12,100*,-1,-7,43
CC(=O)c1ccc(C(=O)Nc2nnc(-c3ccc(Cl)cc3)o2)cc1,100*,/,/,/
Nn1c(SC/C=C/c2ccccc2)nnc1-c1ccccn1,10,-4,10,-12
COc1cc(NC(=O)CSc2ncnc3c2cnn3Cc2ccccc2)cc(OC)c1,/,0,1,64*
O=C(NCC1CCCO1)c1sc(=S)n2c1[nH]c(=O)c1ccc(C(=O)N3CCCCC3)cc12 (stereo unspecified),67*,-1,-9,7
Cc1nc2ccc(NS(=O)(=O)c3ccc4c(c3)OCCO4)cc2s1,/,-10,-8,102*
COc1ccc(C2CC(c3ccccc3)n3nnnc3N2)cc1 (stereo unspecified),/,-1,2,-5
O=C(O)c1cnc(-c2ccccc2)nc1Sc1ccccc1,/,/,-2,/
COc1ccc(-c2cc(C(=O)N3CCCc4ccccc43)no2)cc1,63*,-2,-17,3
CC1=C(C(=O)OC2CCCCC2)C(c2ccc(C)o2)C2=C(CC(C)(C)CC2=O)N1 (stereo unspecified),8,0,-3,-4
Cc1cc(C(=O)CN2C(=O)c3cccc(N)c3C2=O)c(C)n1Cc1cccs1,/,0,-7,17
